# Published values pooled from the literature.
# Target: Tyrosine-protein kinase CSK (CSK, Homo sapiens, UniProt P41240)
SMILES,effect on,method,concentration,remaining binding [%]
Cc1cnc(Nc2ccc(C(=O)N3CCC(N4CCCC4)CC3)cc2)nc1-c1cc2ccccc2s1,binding,competition with immobilised ligand,1 µM,62
Cc1cnn2ncc(-c3ccnc(N(C)C)n3)c2c1,binding,,1 µM,99
c1cncc(-c2cccc(Nc3nccc(NC4CCCCC4)n3)c2)c1,binding,competition with immobilised ligand,10 µM,88
Cc1ccc(-n2nc(C(C)(C)C)cc2NC(=O)Nc2ccc(-n3c(N)c(C(N)=O)c4nc5ccc(NCCCN)cc5nc43)cc2)cc1,cell-free assay,competition with immobilised ligand,1 µM,0.65
N#Cc1ccc(Nc2ccc3[nH]c(=O)[nH]c3c2)c(Cl)c1,cell-free assay,competition with immobilised ligand,1 µM,89
COc1cnc(Nc2cccc(S(N)(=O)=O)c2)nc1N1CCN(c2ccccc2)C(=O)C1,binding,competition with immobilised ligand,1 µM,100
O=C(NCCCN1CCOCC1)c1ccc(Nc2ncc(Cl)c(-c3ccc(Cl)s3)n2)cc1,binding,competition with immobilised ligand,1 µM,86
O=C(NCC1CCOCC1)c1n[nH]cc1NC(=O)c1c(F)cccc1F,binding,competition with immobilised ligand,1 µM,98
C[C@@H]1CCN(c2nccc(-c3cnn4ncccc34)n2)C1,binding,,1 µM,89
CS(=O)(=O)c1cc(C2(NC(=O)c3cncc4c3cnn4-c3ccc(F)cc3)CC2)ccn1,cell-free assay,competition with immobilised ligand,1 µM,95
FC(F)(F)Oc1cccc(-c2cnc3ccc(-c4ccncc4)nn23)c1,cell-free assay,competition with immobilised ligand,5 µM,86
Nc1c(C(=O)NCc2ccc(C(=O)NCCCC3CCCCC3)cc2)cnn1-c1ccccc1,cell-free assay,competition with immobilised ligand,0.1 µM,100
O=C(NCCCN1CCOCC1)c1ccc(Nc2nccc(-c3cc4ccccc4s3)n2)cc1,binding,competition with immobilised ligand,1 µM,90
CN(C)c1ncc(F)c(-c2cnn3ncccc23)n1,binding,,1 µM,98
CCc1ccccc1C(=O)Nc1n[nH]c2c(C)c(F)c(C3C(C#N)=C(C)N(C)C(C)=C3C#N)cc12,cell-free assay,competition with immobilised ligand,1 µM,98
COc1ccnn2ncc(-c3ccnc(N(C)C)n3)c12,binding,,1 µM,96
COc1ccc2c(c1)O[C@@H](c1ccc(OC)c(OC)c1)C[C@H]2NC(=O)C1(c2ccc3c(c2)OC(F)(F)O3)CC1,cell-free assay,competition with immobilised ligand,1 µM,87
c1cnn2ncc(-c3ccnc(N4CCC45COC5)n3)c2c1,binding,,1 µM,88
CC(=O)C1=C(C)N(c2cccc(C(F)(F)F)c2)C(=O)N[C@@H]1c1ccc(C#N)nc1,cell-free assay,competition with immobilised ligand,1 µM,90
N[C@H]1CCN(c2nccc(-c3cnn4ncccc34)n2)C1,binding,,1 µM,100
Nc1ncc2c(n1)-c1c([nH]c3ccc(C#CC4CC4)cc13)CCCC2,binding,competition with immobilised ligand,1 µM,96
